Measured values reported in PubChem BioAssay AID2805 (Sanford-Burnham Center for Chemical Genomics, 2010).
Out of some 330,000 compounds screened, about 780 (0.24%) were called active. Shown is part of a subset that was picked to be rich in actives. A number with no mark means an inactive call.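 The calls were made as follows: active = activation factor of at least 2 at 20 µM; inactive = the rest.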

test system: intestinal alkaline phosphatase [Mus musculus]; test: mouse intestinal phosphatase enzyme activation – biochemical, luminescence, uHTS, primary screen (AID 2805); details: muIAP, CDP-Star luminescence, 30 min; at 10 µM; hits give high values; 1 = vehicle-only enzyme signal, 0 = enzyme-free wells
How it was run: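 Assay system: mouse IAP enzyme; reagent: chemiluminescent substrate CDP-Star; dosing: test compounds delivered from DMSO solution; schedule: 30 min at room temperature; measured by: luminescence from enzymatic CDP-Star hydrolysis; controls: DMSO-only wells and no-enzyme negative control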

Row | Compound | activation factor
1 | CC[C@]12c3[nH]c4ccc(Cl)cc4c3CCN1C(=O)[C@@H](CC(=O)NCCCOC)C[C@@H]2C(=O)N1CCN(C(=O)C2CC2)CC1 | 0.995
2 | CCN1CCN(C(=O)c2cc3cc4ccc(OC)cc4nc3s2)CC1 | 1.07
3 | O=C(Nc1ccc(C(=O)N2CCOCC2)cc1)Nc1cccc(C(F)(F)F)c1 | 1.56
4 | Fc1ccccc1CNC(=S)Nc1ccc(Cl)cc1 | 2.42 (active)
5 | O=P(O)(CN1CCCCCC1)C1Cc2ccccc2C1 | 1.05
6 | CCc1cc2c(=O)n(-c3ccccc3)c(SCC(=O)O)nc2s1 | 1.03
7 | S=C(NC1CCCCC1)NN1CCOCC1 | 0.975
8 | Cc1cccc(NC(=S)NCc2ccc3[nH]c4c(c3c2)CCCC4)c1 | 2.55 (active)
9 | c1ccc(CCN2CN=C(Nc3nc4ccccc4o3)NC2)cc1 | 0.958
10 | C=C(Br)Cn1c(CCCC)nc2ccccc21 | 0.968
11 | Cc1ccc(NC(=O)Nc2ccccc2)c(Br)c1 | 1.26
12 | CC(NC(=S)Nc1ccc(OC(F)F)cc1)c1ccc(F)cc1 (configuration not stated) | 2.2 (active)
13 | CN(c1ccccc1)S(=O)(=O)c1cccc(NC(=O)Cc2ccc(Cl)cc2)c1 | 1.55
14 | CCC(=O)c1ccc(OCC(O)Cn2nc(C)c(C(C)=O)c2C)cc1 (configuration not stated) | 0.903
15 | S=c1nccc(-c2cc(Cl)sc2Cl)[nH]1 | 1.08
16 | O=C(Cn1cnc2ccccc2c1=O)NCC1COc2ccccc2O1 (configuration not stated) | 0.99
17 | N#Cc1cnn2cc(CCN3CCOCC3)c(-c3ccc(F)cc3)nc12 | 0.899
18 | COCCNC(=O)CCCN1C(=O)c2ccccc2Sc2ncccc21 | 1.03
19 | CC(NC(=O)Nc1cccc([N+](=O)[O-])c1)c1ccc2c(c1)OCO2 (configuration not stated) | 0.95
20 | Cc1cc(NC(=O)Nc2ccc(Cl)cc2)n(-c2ccccc2)n1 | 2.3 (active)
21 | CN(C)S(=O)(=O)c1cccc(NC(=S)N/N=C/C(=O)c2ccccc2)c1 | 0.778
22 | COCCCNC(=S)NCCNc1nc2cc(C)c(C)cc2cc1C#N | 1.01
23 | Cc1cccc(NC(=S)Nc2ccc(Cl)c(Cl)c2)c1 | 1.16
24 | Cn1cccc1C(C#N)c1ccccc1C#N (configuration not stated) | 0.962
25 | Cc1cccc(NC(=S)NCCN(C2CCCCC2)C2CCCC2)c1 | 2.13 (active)

Row | Compound | activation factor
26 | Cc1cc(NC(=O)CCC(=O)N(CC(=O)NCC2CCCO2)c2ccccc2C)no1 (configuration not stated) | 0.924
27 | COc1cc(NC(=O)Nc2ccc(C)cc2)cc([N+](=O)[O-])c1 | 0.983
28 | CCN(CC)c1nc(-c2ccccc2)cc(C(F)(F)F)c1C#N | 0.949
29 | COCc1cc(=O)n2[nH]c(C)c(-c3ccccc3)c2n1 | 1.04
30 | CN(c1cccc(NC(=O)Nc2ccc(Cl)cc2)c1)S(C)(=O)=O | 2.3 (active)
31 | O=C(COc1ccc(S(=O)(=O)N2CCOCC2)cc1Cl)N1CCOCC1 | 1.01
32 | CC(C)c1ccc(NC(=S)NC2CC3C=CC2C3)cc1 (configuration not stated) | 2.76 (active)
33 | COc1ccc(C)cc1NC(=O)NCCCCc1ccccc1 | 1.36
34 | COc1ccc(NC(=O)c2cn(-c3ccccc3)nc2SC)cc1 | 3.32 (active)
35 | CS/C(=C\C(=O)c1ccco1)Nc1ccccc1Cl | 0.883
36 | CC1(C)CC(=O)c2sc(N)nc2C1 | 0.979
37 | N#CC1=C(N)Oc2[nH]c(=S)[nH]c(=O)c2C12C(=O)Nc1ccccc12 (configuration not stated) | 1
38 | CCN(CC)Cc1nc2sc(C)c(C)c2c(=O)[nH]1 | 0.952
39 | O=C(CSc1nnc(Cn2cnc3ccccc32)o1)c1ccccc1 | 0.997
40 | C[C@@H](O)c1nc2ccccc2n1N | 0.944
41 | COc1cccc(N(Cc2nnc3n2CCCCC3)C(=O)Nc2ccccc2F)c1 | 1.08
42 | COc1cccc(NC(=O)CN2CCN(CC(=O)Nc3ccccc3Cl)CC2)c1 | 0.978
43 | Cc1c(Cl)cccc1NC(=O)Nc1ccc(C(=O)N2CCCC2)cc1 | 2 (active)
44 | CN(CC(=O)N1CCN(c2ccccc2)CC1)S(=O)(=O)c1cccs1 | 0.929
45 | Cc1ccc(NC(=S)NCc2ccccc2Cl)c(C)c1 | 1.27
46 | COc1cccc(NC(=O)C2C(c3ccccc3)C2(Cl)Cl)c1 (configuration not stated) | 2.76 (active)
47 | CCc1cccc(CC)c1NC(=S)NCc1ccc2[nH]c(C)cc2c1 | 1.06
48 | Cc1cc(C(=O)NCCc2ccc(Cl)cc2)n(-c2ccccc2)n1 | 1.02
49 | O=C(NCc1ccccc1)c1ccc(S(=O)(=O)Nc2cccc(C(F)(F)F)c2)cc1 | 0.856
50 | CN(C)S(=O)(=O)c1cccc(NC(=O)Cc2ccsc2)c1 | 1.06

Row | Compound | activation factor
51 | Fc1ccccc1COc1ccccc1CNCc1ccncc1 | 0.935
52 | CN(c1cccc(NC(=O)c2ccc(CN3CCc4ccccc4C3)cc2)c1)S(C)(=O)=O | 1.06
53 | COC(=O)c1cc(S(=O)(=O)NCC2CCN(Cc3ccc(Cl)cc3)CC2)cn1C | 1.12
54 | CN(CCc1ccccn1)C(=O)c1ccc(OC2CCN(CCc3ccccc3)CC2)cc1 | 1.07
55 | COc1ccc(NC(=O)NC2CC3CCCC(C2)N3Cc2ccccc2)cc1 (configuration not stated) | 3.11 (active)
56 | COc1cc(NC(=S)NCc2ccc(S(N)(=O)=O)cc2)cc(OC)c1 | 1.06
57 | Cc1noc(C)c1CSc1nc2cc(S(=O)(=O)N3CCOCC3)ccc2o1 | 0.946
58 | CCOc1ccc(C(CC(=O)O)NC(=O)C23CC4CC(CC(C4)C2)C3)cc1OC (configuration not stated) | 1.06
59 | O=C(Nc1cccc(-c2cccc(Cl)c2)c1)C1CCN(C2CCC2)CC1 | 6.17 (active)
60 | Cc1ccc(C)c(S(=O)(=O)N2CCCOC2CNC(=O)C(=O)NC2CCCCC2)c1 (configuration not stated) | 1.04
61 | N#Cc1c(C(F)(F)F)cc(-c2cccs2)nc1N1CCCCC1 | 1.01
62 | CCCN(CC1COc2ccccc2O1)C(=S)Nc1ccc(C)cc1 (configuration not stated) | 1.14
63 | S=C(Nc1ccc(Br)cc1)NC1CCN(Cc2ccccc2)CC1 | 1.46
64 | CCOc1ccc(C(CCc2ccccc2)NC(=O)c2ccc(OC)c(OC)c2)cc1OCC (configuration not stated) | 2.15 (active)
65 | O=C(CN1CCN(Cc2ccccc2)CC1)Nc1ccc(F)c(F)c1 | 1.1
66 | O=C1C2CCCN2C(=O)N1CCCCN1CCN(c2cccc(C(F)(F)F)c2)CC1 (configuration not stated) | 0.942
67 | Cc1noc(C)c1S(=O)(=O)N(CC(=O)NCc1ccc(Cl)cc1)c1ccc2c(c1)OCO2 | 1.12
68 | C#CCOCCOCCOCCNc1nc(N2CCN(C(=O)[C@H](CCCN=C(N)N)n3cc(C(N)[C@@H](C)CC)nn3)CC2)nc(N2CCN(C(=O)[C@H](CO)n3cc([C@@H](N)C(C)C)nn3)CC2)n1 (some centres not stated) | 0.988
69 | Cc1cccc(-c2oc3ccc(-c4ccc5c(c4)OCO5)cc3c2C#Cc2cncn2C)c1 | 0.937
70 | COc1ccc(C(C(=O)NC2CCCC2)N(CCCO)C(=O)Cn2nnc(-c3ccc(C)o3)n2)cc1 (configuration not stated) | 1.05
71 | CC(=O)c1cccc(NC(=O)N2CCCC2C(=O)NCCC(C)C)c1 (configuration not stated) | 0.988
72 | Cc1ccc(CN2CCC(n3nccc3NC(=O)CCCc3ccccc3)CC2)o1 | 1.09
73 | Cc1c(C(C)(C)O)[nH]c2ccc(C#N)cc12 | 1.11
74 | O=C(Nc1cccc(F)c1)NC1CCCCCCC1 | 2.46 (active)
75 | CCC1CCCCN1C(=S)Nc1ccc(SC(F)F)cc1 (configuration not stated) | 0.894

Row | Compound | activation factor
76 | Cc1ccc(C(=O)N/C(=C\c2cn(C)c3ccccc23)C(=O)N2CCN(C)CC2)cc1 | 0.969
77 | Cc1cc(=O)n2nc(N3CCCC(C(=O)N4CCN(C)CC4)C3)sc2n1 (configuration not stated) | 0.986
78 | Cc1ccc(NC(=S)Nc2ccc(F)cc2)cc1 | 1.03
79 | CCNS(=O)(=O)c1ccc(NC(=O)Nc2cccc(C(F)(F)F)c2)cc1 | 2.22 (active)
80 | Cc1c(Cl)cccc1NC(=S)NCc1ccc2c(c1)OCO2 | 1.41
81 | C/C(=N\Nc1nc2ccccc2[nH]1)c1cccs1 | 1.07
82 | COc1ccc(NC(=O)Nc2ccc3c(c2)C(=O)N([C@H](C)CO)C[C@H](C)[C@@H](CN(C)C(=O)Nc2ccc4c(c2)OCO4)O3)cc1 | 2.74 (active)
83 | CC(C)c1nc(SCC(=O)NC(=O)NC(C)(C)C)n[nH]1 | 1
84 | COc1cccc2c(C)c(C(=O)O)[nH]c12 | 0.981
85 | Cc1cccc(NC(=O)Nc2cccc(Oc3c(F)c(F)c(F)c(F)c3F)c2)c1 | 3.37 (active)
86 | CCCCCCC12CCC(C(=O)O)(CC1)CC2 | 1.01
87 | O=C(CNC(=O)c1ccccc1Br)NNC(=O)c1cccs1 | 0.934
88 | CC(=O)N1CCC(N(C(=O)Nc2ccc(Cl)cc2)C(C)C)CC1 | 1.1
89 | Cc1ccc(NC(=O)COC(=O)C2CC2)cc1S(=O)(=O)N1CCOCC1 | 1.01
90 | COc1cc(CN2CCN(Cc3ccc(C)cc3)CC2)c([N+](=O)[O-])cc1OC | 0.893
91 | CC1(C)Cc2cccc(OCC(=O)N3CCN(c4ccc([N+](=O)[O-])cc4)CC3)c2O1 | 0.924
92 | C=CCCC(=O)Nc1nc(C)c(-c2csc(Nc3ccc(Cl)cc3)n2)s1 | 0.878
93 | CC(NC(=S)Nc1ccccc1)C1COc2ccccc2O1 (configuration not stated) | 1.67
94 | O=C(COc1ccccc1F)NNC(=O)c1cc(Br)ccc1Cl | 0.932
95 | Cc1cc(=O)[nH]c(Nc2cccc(Br)c2)n1 | 1.07
96 | CCN(CC)N=Nc1cccc(NC(C)=O)c1 | 0.943
97 | COCCNC(=O)c1ccc(S(=O)(=O)c2ccc(Cl)cc2)c(NC(C)=O)c1 | 0.896
